Sampled rows, rich in hits. Any-hit rate of the full collection: about 4.6%.
TAAR1 ag = agonists of human TAAR1 | Q96RJ0 | CHO RD-HGA16 TAAR1, Fluo-8 calcium fluorescence; vehicle wells 0%, saturating PEA agonist 100% | activation, % at 3 µM | actives 0.99% (n = 360,000) | AID 624467;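 active = activation above the mean activation of all test compounds in the run plus 3 SD, cut at about 38% in these data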
Target sequence (Q96RJ0 whole entry, looked up): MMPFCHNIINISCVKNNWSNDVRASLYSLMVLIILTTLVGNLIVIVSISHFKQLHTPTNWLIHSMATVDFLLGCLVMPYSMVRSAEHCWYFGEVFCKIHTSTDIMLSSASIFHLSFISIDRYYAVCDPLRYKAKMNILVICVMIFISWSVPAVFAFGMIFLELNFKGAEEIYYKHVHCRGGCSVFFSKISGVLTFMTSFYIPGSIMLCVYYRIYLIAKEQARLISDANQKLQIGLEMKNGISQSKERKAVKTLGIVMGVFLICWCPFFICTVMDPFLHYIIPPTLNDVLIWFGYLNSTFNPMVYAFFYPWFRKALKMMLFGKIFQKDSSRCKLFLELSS
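System: CHO-derived RD-HGA16 cells with stable Gα16 and human TAAR1. Times: 17-24 h plating, Fluo-8 75 min 37 °C, 30 min RT. Measured by: calcium-sensitive Fluo-8 signal, excitation 470-495, emission 515-575 nm. Read-out basis: % activation relative to PEA EC100 response. Control set: DMSO and PEA EC100. Repeats: no replicates (n 1).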
GPR7 antag = blocks human GPR7 receptor signaling; P48145; GPR7-expressing cells, fluorescence antagonist assay; inhibition, % at 4.4 µM; actives 1.1% (n = 290,000); AID 1861; in the data active = inhibition above about 16%, passing the limit was not always enough;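 note: cells stimulated with the agonist NPW; 0% = agonist with vehicle and 100% = vehicle without agonist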
Target sequence (P48145 whole entry, looked up): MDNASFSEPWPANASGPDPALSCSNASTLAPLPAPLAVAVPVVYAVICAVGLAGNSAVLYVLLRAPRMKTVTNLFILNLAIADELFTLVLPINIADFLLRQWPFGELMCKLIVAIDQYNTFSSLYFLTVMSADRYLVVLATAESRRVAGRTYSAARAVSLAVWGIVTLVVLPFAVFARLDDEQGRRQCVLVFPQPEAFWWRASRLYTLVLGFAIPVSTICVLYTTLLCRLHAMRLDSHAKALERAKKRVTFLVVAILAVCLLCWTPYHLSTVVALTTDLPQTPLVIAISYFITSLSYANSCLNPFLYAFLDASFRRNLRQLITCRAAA
OX1R antag-1 = blocks the human orexin 1 receptor | O43613 | actives 0.43% (n = 330,000) | CHO/OX1R cells, Fluo-8 calcium fluorescence, orexin A | inhibition, % at 5 µM | AID 434989;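 active = inhibition above its plate's threshold, mean inhibition of all tested compounds on the plate plus 3 SD, cut at about 37% in these data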;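 note: 0% = orexin A challenge wells and 100% = SB-334867-A antagonist wells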
OX1R antag-2 = antagonists of human orexin 1 receptor (OX1R); O43613; OX1R-expressing cells, FRET antagonist read-out; inhibition, % at 6.6 µM; actives 1.8% (n = 330,000); in the data active = inhibition mostly above about 38%, no sharp cut-off; inactive = mostly below about 40%;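 note: 0% = agonist challenge alone and 100% = reference antagonist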
TAAR1 antag = antagonists of human TAAR1; inhibition, % at 3 µM; actives 1.5% (n = 360,000); CHO RD-HGA16 TAAR1, Fluo-8 calcium fluorescence, antagonist; Q96RJ0; AID 624466;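 active = inhibition above a per-plate cutoff, the mean inhibition of test compounds on that plate plus 3 SD, cut at about 49% in these data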;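 note: 0% = DMSO plus EC80 beta-PEA response and 100% = DMSO alone without agonist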
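System: RD-HGA16 CHO cells with stable hTAAR1 and Gα16 | Probe or stimulus: EC80 β-phenethylamine stimulus | Dosing: 3 µM, single point | Times: Dye loading 75 min at 37 °C, then 30 min room temperature | Measured by: Fluo-8 calcium-sensitive fluorescence | Read-out basis: % inhibition of agonist calcium response | Replicates: n of 1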
CHO parental Ca = counter-screen for OX1R antagonists: effect in parental CHO cells | actives 0.63% (n = 330,000) | inhibition, % at 5.6 µM | parental CHO-K1, ATP-induced calcium, Fluo-8 fluorescence;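 active = inhibition above that plate's mean sample inhibition plus 3 SD, cut at about 26% in these data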;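 note: 0% = ATP-challenged DMSO wells and 100% = DMSO wells without ATP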
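Material: parental CHO cells / Compound: single nominal dose of 5.6 µM per compound / Signal: Fluo-8 fluorescence / Replicates: singlicate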
The depositor's hits bear a star; x = not tested or not shown.

SMILES | TAAR1 ag | GPR7 antag | OX1R antag-1 | OX1R antag-2 | TAAR1 antag | CHO parental Ca
O=C(Nc1ncc([N+](=O)[O-])s1)c1cccc([N+](=O)[O-])c1 | 14 | -8 | -4 | 39* | 1 | 13
CCCCn1c(N)c(N(CCOC)C(=O)c2ccc(NC3CC3)c([N+](=O)[O-])c2)c(=O)[nH]c1=O | 0 | x | -18 | 47* | -12 | -33
COc1cc(-c2nc3ccccc3nc2-c2ccc(O)c(OC)c2)ccc1O | 21 | -14 | -9 | 4 | 53* | -8
CCCNc1[nH]c(=O)n(C)c(=O)c1N=O | 7 | -3 | -21 | 69* | 6 | -3
CNC(=O)c1c(NC(=O)CS(=O)(=O)c2ccc(F)cc2)sc(C)c1C | 5 | x | -18 | 18 | -18 | -15
CN(CC(=O)Nc1ccc(F)cc1)C(=O)COC(=O)C1CCN(c2ccc(C(F)(F)F)cn2)CC1 | 4 | x | -24 | 12 | 17 | -25
OC(CCN1CCCC1)(c1ccccc1)C1CCCCC1 (configuration not stated) | 3 | 5 | -21 | 13 | -20 | -16
CCOC(=O)c1ccc(NC(=O)C2CC2)cc1 | 2 | -4 | -14 | 15 | 1 | -6
Cc1cc(C)cc(OCCCN2CCC(C(O)(c3ccccc3)c3ccccc3)CC2)c1 | 25 | x | x | x | 30 | x
N#C/C(=C(/O)CSc1ccccn1)c1nc2ccccc2s1 | 8 | 9 | 71* | 29 | 4 | 66*
O=c1ccc2cc3c([nH]c4ccc(Br)cc43)oc-2c1O | 38* | -1 | 7 | 33 | 11 | -6
CC(=O)Nc1cccc(-c2nc3ccccc3n2C(C(=O)NC(C)(C)C)C2CC2)c1 (configuration not stated) | 3 | x | x | x | -10 | x
Cc1ccc(S(=O)(=O)N(C)C)cc1NC(=O)COC(=O)C1CCCC1 | 0 | x | -21 | 14 | 2 | 0
COc1ccccc1NC(=O)c1cnc(Nc2ccccc2OC)c2ccccc12 | 0 | -20 | -11 | 74* | 16 | -33
Cn1c(=O)n(Cc2ccccc2)c(=O)c2c1nc(NCC1CCCO1)n2Cc1ccccc1 (configuration not stated) | 12 | -14 | -37 | 26 | 0 | -33
O=C(NC1CCCC1)c1ccc([N+](=O)[O-])s1 | 4 | -5 | -33 | 61* | -20 | 4
Cc1ccc(OCc2cc(C(=O)N3CCCC(C)C3)no2)cn1 (configuration not stated) | 2 | x | x | x | 4 | x
Cc1cccc(/C=C/c2onc(C)c2[N+](=O)[O-])n1 | -1 | x | -12 | 65* | -5 | -11
CCOC(=O)c1cnc2ccc(OCC)cc2c1N1CCN(C)CC1 | -1 | -6 | -27 | 28 | 11 | -15
COc1ccc(CN(C)S(=O)(=O)c2nnc(NC(=O)c3cccc(F)c3)s2)cc1OC | 4 | 0 | -28 | 43* | 17 | -1
O=C(NNC(=S)NC(=O)c1ccccc1[N+](=O)[O-])c1ccccc1O | 5 | 2 | -16 | 25 | -11 | -19
CCCN(CC1CC1)c1cc2c(c3c1ccn3C)C1CCC2C1 (configuration not stated) | 3 | x | x | x | -27 | x
CCOC(=O)C1CCCN(C(=O)CCc2nnc(-c3ccc(C(C)=O)s3)o2)C1 (configuration not stated) | 26 | -3 | -14 | 42* | 5 | -11
CCOC(=O)c1c(C)[nH]c(C(=O)COC(=O)[C@H](C)N2C(=O)C3CCCCC3C2=O)c1C (some centres not stated) | 20 | x | x | x | 56* | x
Cn1c(=O)c2c(nc(N3CCCCCC3)n2CC(O)COc2ccccc2)n(C)c1=O (configuration not stated) | 7 | -6 | -13 | 23 | 13 | -7
SMILES | TAAR1 ag | GPR7 antag | OX1R antag-1 | OX1R antag-2 | TAAR1 antag | CHO parental Ca
COc1cc2ccccc2cc1C(=O)Nc1ccc(Cc2ccncc2)cc1 | 19 | 2 | 45* | 21 | 41 | 38*
CCCc1c(-c2cccc(F)c2)ncn1CCc1ccccc1OC | 19 | x | x | x | 13 | x
O=C(NCc1ccccc1)C(c1cccs1)N(Cc1cccs1)C(=O)c1cnccn1 (configuration not stated) | 17 | -8 | -12 | 29 | 50* | -15
Cc1ccc2c(CN3CCC(C)CC3)cc(=O)oc2c1 | -1 | -1 | -25 | 13 | 30 | -16
O=c1/c(=C\c2cccn2-c2ccccc2)sc2nc3ccccc3n12 | 1 | -5 | x | x | 7 | x
O=C(NNC(=O)c1ccc([N+](=O)[O-])cc1)c1ccncc1 | 2 | 5 | 9 | 70* | 1 | 11
O=C(c1ccc([N+](=O)[O-])cc1)N1CCN(C(=O)c2cccnc2)CC1 | 1 | -1 | -15 | 53* | -8 | 12
COc1ccc(OCCCC(=O)OCC(=O)Nc2c(C)nn(-c3ccccc3)c2C)cc1 | 11 | x | -10 | 6 | 27 | -27
COc1ccc(-c2cc(C(=O)N/N=C/c3cccnc3)c3ccccc3n2)cc1 | 6 | 3 | x | x | 11 | x
CCOC(=O)C1=C(COC(=O)c2ccccc2OC)NC(=O)NC1C (configuration not stated) | 14 | x | x | x | 49* | x
CCc1ccc(S(=O)(=O)NCc2csc(-c3ccccc3)n2)s1 | 2 | 0 | -22 | 26 | 7 | -14
CCN(CC)c1ccc(/C=N/NC(=O)OC)c(O)c1 | 1 | -1 | -7 | 26 | 31 | -22
COc1cc(N2C(=O)C=CC2=O)ccc1N1C(=O)C=CC1=O | 8 | x | x | x | -3 | x
CCn1c2ccccc2c2cc(NC(=O)c3ccc(=O)oc3)ccc21 | 6 | -8 | -22 | 12 | -17 | -18
N#Cc1cnn2c(C(F)(F)F)cc(-c3ccccc3)nc12 | 0 | -13 | -15 | 16 | 0 | 54*
Cc1cc(NC(=O)c2cc(-c3ccccc3C)nc3ccccc23)no1 | 2 | -11 | -35 | 20 | 10 | -20
Cc1ccccc1Nc1nc(N)nc(CSc2nc3ccccc3s2)n1 | 1 | -9 | 2 | 67* | -1 | -34
Cn1ncc(C(N)=O)c1NC(=S)NC(=O)c1ccc(Br)o1 | 2 | 0 | -4 | 3 | -16 | -13
CC(=O)C(C(C)=O)c1c(Cl)c(O)c(O)c2c(C(=O)c3ccccc3)coc12 | 39* | -10 | -8 | 34 | 29 | -29
COc1cc(Br)cc2cc(C(=O)OC3CCN(C)CC3)c(=O)oc12 | 10 | -13 | -15 | 49* | -1 | 11
CCSC1=NN2CCS(=O)(=O)N=C2S1 | 0 | 4 | 3 | 11 | 5 | 5
Cc1ccc2nc(/C(C#N)=C\c3ccc(N4CCOCC4)o3)[nH]c2c1 | 43* | -16 | -2 | 25 | 21 | -1

Screening results as filed in PubChem.
